Most compounds without a hit are left out; they make up all but 1.4% or so of the library.
PERK inh: human PERK inhibition, primary cell-based screen; inhibition, % at 5.6 µM; 220,000 compounds, 0.17% hits; CHO PERK-DD fusion, SEAP luminescence translation reporter;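 active means inhibition above the mean inhibition of all tested compounds plus 3 SD, set separately per screening campaign, cut at about 2.9% in these data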;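 further: PERK kinase domain activated by AP20187 dimerizer at 100 nM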
STAT3 activator: activators of IL-6 induced STAT3 signaling; U3A cells, IL-6 STAT3-luciferase reporter, luminescence; 100% = signal with IL-6 EC80 alone; activation (% of control), % at 5.6 µM; 190,000 compounds, 0.91% hits;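 active means activation above the screen-wide mean of compound activation plus 3 SD, cut at about 130% in these data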
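System – human U3A cells carrying STAT3-luciferase construct · Probe or stimulus – Interleukin-6, 33 ng/mL · Schedule – compound 1 h, then IL-6 6 h at 37 °C · Signal – luminescence from STAT3-driven luciferase reporter · Evaluation – percent of IL-6-only median luminescence · Benchmarks – IL-6-only high control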
STAT3 inh: STAT3 signaling inhibition. U3A cells, IL-6 STAT3-luciferase reporter, luminescence; host cell line lacks STAT1. inhibition, % at 5.5 µM. AID 862. 190,000 compounds, 0.89% hits;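 active means inhibition above the mean inhibition across all screened compounds plus 3 SD, cut at about 44% in these data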
STAT1 inh: STAT1 signaling inhibition. NIH 3T3 STAT1-luciferase reporter, IFN-gamma, luminescence. inhibition, % at 5.5 µM. 200,000 compounds, 0.35% hits. AID 920;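 active means inhibition above a set limit, the mean inhibition across all tested compounds plus 3 SD, cut at about 34% in these data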
Platelet DG rel: modulates dense granule release in human platelets; 300,000 compounds, 0.22% hits; human platelet-rich plasma, SFLLRN dense granule ATP release, luminescence; inhibition, %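 (compounds screened at 7.5 µM in platelet-rich plasma)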; AID 1663;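 active means mean replicate score, as percent of positive control, at or above 50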
A number is an active result.

`COc1ccc(NC(=O)c2c(Cl)n(C)c3ccccc23)cc1` gave PERK inh inactive, STAT3 activator 144.0, STAT3 inh inactive, STAT1 inh inactive and Platelet DG rel inactive.
Cc1cc(OC(C)C(=O)Nc2ccncc2)ccc1Cl (stereo not drawn) was read as Platelet DG rel inactive.
Clc1ccc(-c2c[n+](Cc3ccc(Cl)cc3Cl)c3n2CCCCC3)cc1 was read as PERK inh inactive and Platelet DG rel inactive.
`COc1ccc(-c2nnc(-c3cc(OC)c(OC)c(OC)c3)o2)cc1OC` gave PERK inh inactive, STAT3 activator inactive, STAT3 inh inactive, STAT1 inh inactive and Platelet DG rel 66.
Screening CC(C)(C)NC(=O)N1CCCN(c2ccc(C(F)(F)F)cn2)CC1 returned PERK inh inactive and Platelet DG rel inactive.
Screening CCCCCN1C=CC(=C2C(=O)c3ccccc3C2=O)C=C1 returned PERK inh inactive, STAT3 activator inactive, STAT3 inh 107, STAT1 inh 97 and Platelet DG rel inactive.
Screening CCOc1ncccc1C(=O)OCc1ccc(Cl)cc1 returned PERK inh inactive, STAT3 activator inactive, STAT3 inh inactive, STAT1 inh inactive and Platelet DG rel inactive.
`CC1CCN(S(=O)(=O)c2cc(C(=O)N3CCN(c4ncccn4)CC3)ccc2Br)CC1` gave PERK inh inactive, STAT3 activator inactive, STAT3 inh inactive, STAT1 inh inactive and Platelet DG rel inactive.
Screening Cc1ccc(C(=O)Nc2cccc(C(=O)O)c2)cc1S(=O)(=O)N1CCOCC1 returned PERK inh inactive, STAT3 activator inactive, STAT3 inh inactive, STAT1 inh inactive and Platelet DG rel inactive.
Screening c1ccc2c(NCCCN3CCOCC3)c3ccccc3nc2c1 returned PERK inh inactive, STAT3 activator 215, STAT3 inh inactive and STAT1 inh inactive.
Screening O=C(/C=C/Nc1ccc(F)cc1F)c1ccco1 returned PERK inh inactive, STAT3 activator inactive, STAT3 inh 84, STAT1 inh 77 and Platelet DG rel 53.
For COc1cc(/C=N/NC(=S)Nc2cccc(C(=O)O)c2)ccc1O the results were PERK inh inactive, STAT3 activator inactive, STAT3 inh 96.9, STAT1 inh 70.8 and Platelet DG rel inactive.
CN(CC(=O)Nc1nc2ccccc2s1)S(=O)(=O)c1ccc(Br)cc1 was read as PERK inh inactive, STAT3 activator 134, STAT3 inh inactive, STAT1 inh inactive and Platelet DG rel inactive.
CC1=CC(=C2C(=O)c3ccccc3C2=O)C=C(C)N1C was read as PERK inh inactive, STAT3 activator inactive, STAT3 inh inactive, STAT1 inh inactive and Platelet DG rel inactive.
`O=C(Nc1cccc(Cl)c1)Nc1ccccc1C(=O)O` gave PERK inh inactive and Platelet DG rel 75.5.
Cn1cnnc1SCC(=O)Nc1ccc(OCc2ccccc2)cc1 was read as PERK inh inactive, STAT3 activator inactive, STAT3 inh inactive, STAT1 inh inactive and Platelet DG rel inactive.
Screening CCOC(=O)Nc1ccc2c(c1)N(C(=O)CN1CCN(CCO)CC1)c1ccccc1CC2 returned Platelet DG rel inactive.
For NC(=O)CSc1cn(Cc2ccc(F)cc2)c2ccccc12 the results were PERK inh inactive, STAT3 activator inactive, STAT3 inh inactive, STAT1 inh inactive and Platelet DG rel 59.2.
Cc1nc2ccc(NC(=O)c3ccc([N+](=O)[O-])cc3)cc2[nH]1 was read as Platelet DG rel inactive.
Screening O=C(/C=C\Nc1cccc(F)c1)c1cccs1 returned PERK inh inactive, STAT3 activator inactive, STAT3 inh inactive, STAT1 inh inactive and Platelet DG rel inactive.
Cn1cc(S(=O)(=O)N2CCOCC2)cc1C(=O)Nc1ccc(Cl)cc1 was read as Platelet DG rel 99.1.
For CCN(CC(=O)Nc1ccccc1C(F)(F)F)C(=O)CCc1c(C)[nH]c(=O)c(C#N)c1C the results were Platelet DG rel 64.8.
`O=C1CC(c2ccccc2)Sc2ccccc2N1` (stereo not drawn) gave PERK inh inactive, STAT3 activator 134.8, STAT3 inh inactive, STAT1 inh inactive and Platelet DG rel inactive.
Screening c1c2c(cc3sc(N4CCOCC4)nc13)OCCO2 returned PERK inh inactive, STAT3 activator inactive, STAT3 inh 89, STAT1 inh 51 and Platelet DG rel 57.
O=C(/C=C/Nc1ccccc1O)c1ccco1 was read as PERK inh inactive and Platelet DG rel inactive.
CN(C)C(=S)N=Nc1[nH]c2ccccc2c1O was read as PERK inh inactive, STAT3 activator 152.4, STAT3 inh inactive, STAT1 inh inactive and Platelet DG rel inactive.
Screening CC(=O)c1cccc(NC(=O)c2ccc(S(=O)(=O)N3CCCC3)cc2)c1 returned Platelet DG rel inactive.
`c1ccc(N2CCN(c3nc4cc5c(cc4s3)OCCO5)CC2)cc1` gave PERK inh inactive, STAT3 activator inactive, STAT3 inh inactive, STAT1 inh inactive and Platelet DG rel inactive.
Nc1nc(-c2ccccc2)nc(-c2ccccc2O)n1 was read as PERK inh inactive, STAT3 activator 139, STAT3 inh inactive, STAT1 inh inactive and Platelet DG rel inactive.
O=C(CSc1ccc(-c2cccnc2)nn1)Nc1ccc(F)c(F)c1 was read as Platelet DG rel inactive.
`CCOc1ncccc1C(=O)OCc1ccc(C(=O)OC)cc1` gave PERK inh inactive, STAT3 activator 137, STAT3 inh inactive, STAT1 inh inactive and Platelet DG rel inactive.
Screening Cc1ccc(Cl)c2c1NC(=O)C2(O)CC(=O)c1ccccc1O (stereo not drawn) returned PERK inh inactive, STAT3 activator 133.1, STAT3 inh inactive, STAT1 inh inactive and Platelet DG rel inactive.
Screening Cc1nc2ccccc2c(=O)n1NC(=O)c1cc(Br)ccc1Cl returned PERK inh inactive and Platelet DG rel inactive.
For CC1(C(=O)NCc2ccc(Cl)c(Cl)c2)Oc2cccnc2NC1=O (stereo not drawn) the results were PERK inh inactive, STAT3 activator inactive, STAT3 inh inactive, STAT1 inh inactive and Platelet DG rel inactive.
`C[C@H](NC(=O)[C@H]1N2C(=O)c3ccccc3C2SC1(C)C)C(=O)N1CCCCC1` (stereo partly drawn) gave Platelet DG rel inactive.
For O=C(Nc1cccc(C(=O)O)c1)Nc1ccccc1Cl the results were PERK inh inactive, STAT3 activator inactive, STAT3 inh 89.2, STAT1 inh 79.4 and Platelet DG rel inactive.
Screening Cc1nc2cc(NC(=O)Nc3ccccc3Cl)ccc2n1C returned PERK inh inactive, STAT3 activator inactive, STAT3 inh 84.1, STAT1 inh 40.0 and Platelet DG rel inconclusive.

Bioassay records from PubChem BioAssay.
